Paper PMC10328739 (Small (Weinheim an der Bergstrasse, Germany), 2021)

Columns and labels:
[1] = Screening of micelle elongation; format: physicochemical; settings: T2 micelles
How it was run: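 Drug loaded into T2 micelles at polymer/drug w/w 10/0, 10/1, 10/2, 10/4 and 10/8. Particle size and size distribution followed over time by DLS. Polymer concentration (1.25–80 mg mL⁻¹), temperature (4, 25, 37 °C) and NaCl (up to ≈4%) also varied. Each formulation scored as spherical, sphere+worm mix, worm, or precipitate.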

[2] = Maximal drug solubilization in POx micelles; format: physicochemical
[3] = system: BRCA1-mutant human breast carcinoma xenograft MDA-MB-436; assay: Tumor inhibition, MDA-MB-436 xenograft; format: in vivo, athymic nude mice; settings: 20 mg kg^−1 IV, twice a week, six injections

mass fraction of drug that inhibited elongation [1]	maximal solubilization ([2]; in T2 micelles)	maximal solubilization ([2]; in T3 micelles)	Compound	antitumor activity (tumor growth inhibition) [3]
≤ 10%	4 mg/mL	8 mg/mL	CC1(C)CCC(c2ccc(Cl)cc2)=C(CN2CCN(c3ccc(C(=O)NS(=O)(=O)c4ccc(N[C@H](CCN5CCOCC5)CSc5ccccc5)c(S(=O)(=O)C(F)(F)F)c4)cc3)CC2)C1 [ABT-263]	
			O=C(c1cc(Cc2n[nH]c(=O)c3ccccc23)ccc1F)N1CCN(C(=O)C2CC2)CC1 [Olaparib]	neither the blank spherical micelles nor the free olaparib (20 mg kg^−1) displayed inhibition of the tumor growth
≤ 10%			CC(=O)O[C@H]1C(=O)[C@@]2(C)[C@H]([C@H](OC(=O)c3ccccc3)[C@]3(O)C[C@H](OC(=O)[C@H](O)[C@@H](NC(=O)c4ccccc4)c4ccccc4)C(C)=C1C3(C)C)[C@]1(OC(C)=O)CO[C@@H]1C[C@@H]2O [Paclitaxel]	
≤ 10%	4 mg/mL	8 mg/mL	CS(=O)(=O)c1ccc(C(=O)Nc2ccc(Cl)c(-c3ccccn3)c2)c(Cl)c1 [Vismodegib]	
